In ChEMBL document CHEMBL1141156, “Mapping antimalarial pharmacophores as a useful tool for the rapid discovery of drugs effective in vivo: design, construction, characterization, and pharmacology of metaquine” (2005) one finds Log K, ED50 and IC50 data, which are given here for 2 compounds.

A word on the IC50: it is the midpoint of a concentration-inhibition curve. Read a low IC50 as greater potency in that assay.

Assay [1] can be described thus: Binding constant dissolved in DMSO against hematin receptor at pH 7.4 (HEPES Buffer) upon incubation at 30 degree C. Summed up:
(§1)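 Hemin from 1.2 mM DMSO stock diluted to ~12 μM in 40% aqueous DMSO, 0.02 M HEPES, apparent pH 7.4–7.5 (monomeric hematin). Drug serial dilutions mixed with heme in microplate wells, 30 min incubation at the stated temperature, absorbance at 405 nm (Soret). Reference wells without heme subtract drug absorbance. Triplicate readings; log K by nonlinear least-squares fit, 1:1 heme–drug model.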

A short description of assay [2]: Dose (diphosphate) present in DMSO required to inhibit Plasmodium berghei N/13 infected mice (Mus musculus) administered subcutaneously 3-4 hr after infection on day 1 and then twice daily on days 2 and 3. Format: functional. The settings on record: sc, read-out: ID50 (the source's name). Summed up:
(§2)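 MF1 mice inoculated iv with 2×10^7 P. berghei N/13 parasitized erythrocytes. Drug given sc as five injections over 72 h in olive oil/DMSO (96:4) or saline/DMSO (96:4). Parasitemia read at 72 h on Leishman-stained tail blood smears, 4–8 mice per dose, 2–8 dose levels. ID50 is the dose giving 50% inhibition versus concurrent vehicle-treated mice.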

A further assay has as its system Plasmodium falciparum. The assay is described as follows: In vitro inhibition of Plasmodium falciparum K1. Format: functional. A digest of the protocol:
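Synchronized, mostly ring-stage P. falciparum K1 at 1.0% parasitemia in RPMI 1640 with 25 mM HEPES pH 7.4 and 32 mM NaHCO3. Drug from DMSO stock, final DMSO ≤0.01%. Culture 24 h at 37 °C under 17% O2/3% CO2/80% N2, then 18–24 h with [3H]hypoxanthine. Incorporation counted by scintillation after filter harvest; IC50 reported.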

The nature of assay [3]: Binding constant dissolved in DMSO against hematin receptor at pH 7.4 (HEPES Buffer) upon incubation at 37 degree C. A digest of the protocol:
as §1

The nature of assay [4]: Binding constant dissolved in DMSO against hematin receptor at pH 7.4 (HEPES Buffer) upon incubation at 42 degree C. A digest of the protocol:
as §1

Another assay has as its system Plasmodium berghei. The assay is described as follows: In vivo 50% inhibition of parasitaemia in Plasmodium berghei infected mice (Mus musculus) by oral dose. Format: functional. Particulars: read-out: ID50 (the source's name). Summed up: (§3)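 P. berghei-infected MF1 mice (2×10^7 parasitized erythrocytes iv). Drug in Water for Injections BP/DMSO (98:2) at 65 and 199 μM in drinking water, ad libitum; daily volume drunk measured to calculate dose. Parasitemia on Leishman-stained tail smears at 72 h, 4–8 mice per group. ID50 is 50% inhibition versus vehicle-treated mice.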

The nature of assay [5]: Dose of the compound (hydrochloride) required to inhibit Plasmodium berghei Plasmodium berghei N/13 parasitemia by 50%. Format: functional. Particulars: read-out: ID50 (the source's name). Summed up: as §3
Assay [6] is described as follows: Dose present in DMSO required to inhibit Plasmodium berghei N/13 infected mice (Mus musculus) administered subcutaneously 3-4 hr after infection on day 1 and then twice daily on days 2 and 3. Format: functional. The settings on record: sc, read-out: ID50 (the source's name). A digest of the protocol:
as §2

A short description of assay [7]: Binding constant dissolved in DMSO against hematin receptor at pH 7.4 (HEPES Buffer) upon incubation at 23 degree C. Summed up: as §1
A short description of assay [8]: Dose (dihydrochloride) present in DMSO required to inhibit Plasmodium berghei NY infected mice (Mus musculus) administered intraperitoneally. The format is functional. The settings on record: ip, read-out: ID50 (the source's name). A digest of the protocol: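 MF1 mice infected iv with 2×10^7 P. berghei NY parasitized erythrocytes. Dosing ip, five injections over 72 h, in Water for Injections BP/DMSO (96:4). Parasitemia counted on Leishman-stained tail smears at 72 h, groups of 4–8 mice. ID50 derived from 2–8 dose levels relative to vehicle-treated controls.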

The nature of assay [9]: Dose (dihydrochloride) present in DMSO required to inhibit Plasmodium berghei N/13 infected mice (Mus musculus) administered subcutaneously. The format is functional. The settings on record: sc, read-out: ID50 (the source's name). Summed up: as §2

Take `CCN(CC)CCCC(C)Nc1ccnc2cc(Cl)ccc12` (stereo not given) [CHLOROQUINE]: the Log K in assay [1] was 5.4; in assay [3], 5.4; in assay [4], 5.3. The ED50 in assay [2] is 8.3 µmol/kg. This compound came in with an IC50 with Plasmodium falciparum of 230 nM.
As for `Clc1ccc2c(Nc3cccc(Nc4ccnc5cc(Cl)ccc45)c3)ccnc2c1` [METAQUINE], the Log K is 5.4 in assay [1], 6.1 in [7], 5.1 in [3] and 5.8 in [4]. For the same compound, the ED50 in the assay on Plasmodium berghei came to 25 µmol/kg; in assay [5] it was 2.4 µmol/kg; in assay [6] it was 1.5 µmol/kg; in assay [8], 3.2 µmol/kg; in assay [9] it was 2.9 µmol/kg. For the same compound, in the assay on Plasmodium falciparum, half-maximal inhibition (IC50) was put at 170 nM.
